Assay results reported in ChEMBL document CHEMBL1128606, “Nucleosides and nucleotides. 141. Chemical stability of a new antitumor nucleoside, 2'-C-cyano-2'-deoxy-1-beta-D-arabino-pentofuranosylcytosine in alkaline medium: formation of 2'-C-cyano-2'-deoxy-1-beta-D-ribo-pentofuranosylcytosine and its antitumor activity” (J Med Chem, 1995).

Tests used:
[1] = Kinetic parameter of epimerization at a salt concentration (0.01 M) of in Tris.HCl buffer(pH 9.0) and 37 degree C (or )in RMPI 1640 cell culture medium containing 10%FCS; format: ADME, cell-based; conditions: rmpi 1640, pH 9
Summary of the method: (§1)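 Starting nucleoside (3 mg, 0.012 mmol) in 1 mL Tris-HCl (pH 7.5–10.3; 10 mM unless salt varied to 0.01–1 M at pH 9.0) or RPMI 1640 with 10% FCS, 37 °C. Timed samples analyzed by C-18 HPLC, 2.5% aqueous MeOH, 254 nm; peak areas corrected by ε. Rate constants k12, k21, k13, k23 obtained by nonlinear least-squares fit to compartment model; t1/2 reported.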

[2] = Kinetic parameter of epimerization at a salt concentration (0.1 M) of in Tris.HCl buffer(pH 9.0) and 37 degree C (or )in RMPI 1640 cell culture medium containing 10%FCS; format: ADME, cell-based; conditions: rmpi 1640, pH 9; summary of the method: as §1
[3] = Kinetic parameter of epimerization at a salt concentration (1 M) of in Tris.HCl buffer(pH 9.0) and 37 degree C (or )in RMPI 1640 cell culture medium containing 10%FCS; format: ADME, cell-based; conditions: rmpi 1640, pH 9; summary of the method: as §1
[4] = Kinetic parameter of epimerization in Tris.HCl buffer at a pH 10.0 (or )in RMPI 1640 cell culture medium containing 10%FCS; format: ADME, cell-based; conditions: rmpi 1640, pH 10; summary of the method: as §1
[5] = Kinetic parameter of epimerization in Tris.HCl buffer at a pH 7.5 (or )in RMPI 1640 cell culture medium containing 10%FCS; format: ADME, cell-based; conditions: rmpi 1640, pH 7.5; summary of the method: as §1
[6] = Kinetic parameter of epimerization in Tris.HCl buffer at a pH 8.0 (or )in RMPI 1640 cell culture medium containing 10%FCS; format: ADME, cell-based; conditions: rmpi 1640, pH 8; summary of the method: as §1
[7] = Kinetic parameter of epimerization in Tris.HCl buffer at a pH 9.0 (or )in RMPI 1640 cell culture medium containing 10%FCS; format: ADME, cell-based; conditions: rmpi 1640, pH 9; summary of the method: as §1
[8] = Kinetic parameter of epimerization in Tris.HCl buffer at a pH 9.6 (or )in RMPI 1640 cell culture medium containing 10%FCS; format: ADME, cell-based; conditions: rmpi 1640, pH 9.6; summary of the method: as §1
[9] = Kinetic parameter of epimerization in Tris.HCl buffer at a pH 10.0(or )in RMPI 1640 cell culture medium containing 10%FCS; format: ADME, cell-based; conditions: rmpi 1640, pH 10; summary of the method: as §1
[10] = Degradation of CNDAC at 0.01 M concentration in Tris-degrees C; format: ADME; conditions: Tris buffer; summary of the method: as §1
[11] = Degradation of CNDAC at 0.1 M concentration in Tris-degrees C; format: ADME; conditions: Tris buffer; summary of the method: as §1
[12] = Degradation of CNDAC at 10 pH in Tris-degrees C; format: ADME; conditions: Tris buffer, pH 10; summary of the method: as §1
[13] = Degradation of CNDAC at 7.5 pH in Tris-degrees C; format: ADME; conditions: Tris buffer, pH 7.5; summary of the method: as §1
[14] = Degradation of CNDAC at 8 pH in Tris-degrees C; format: ADME; conditions: Tris buffer, pH 8; summary of the method: as §1
[15] = Degradation of CNDAC at 9 pH in Tris-degrees C; format: ADME; conditions: Tris buffer, pH 9; summary of the method: as §1
[16] = Degradation of CNDAC at 9.6 pH in Tris-degrees C; format: ADME; conditions: Tris buffer, pH 9.6; summary of the method: as §1
[17] = system: MKN-74; experiment: In Vitro cell growth inhibitory activity of CNDAC Stomach Carcinoma MKN-74 (1*10e3) cell lines on 20-min exposure; format: functional, cell-based, Homo sapiens
Summary of the method: (§2)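 MTT assay. Cells seeded (WiDr 5×10^2, SBC-5 2.5×10^2, MKN-74 1×10^3 per well), 24 h preincubation at 37 °C, 5% CO2. Graded drug concentrations added in tetraplicate for 20 min or 48 h, then washed three times with medium and cultured to 6 days from drug addition. MTT 1 mg/mL for 4 h, DMSO solubilization, A540. IC50 read graphically from dose-response curve.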

[18] = system: MKN-74; experiment: In Vitro cell growth inhibitory activity of CNDAC Stomach Carcinoma MKN-74 (1*10e3) cell lines on 48-h exposure; format: functional, cell-based, Homo sapiens; summary of the method: as §2
[19] = system: Mus musculus; experiment: In vivo antileukemic activity of CNDAC against P388 mouse leukemic cells by ip administration of dose 100 (mg/kg/day); format: functional
Summary of the method: (§3)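 Female CDF1 mice, 6 weeks old (n = 6), implanted ip with 1×10^6 viable P388 cells maintained by weekly ip passage in DBA/2 mice. Drug in saline (0.1 mL/10 g body weight) given ip on days 1–5. T/C is treated vs untreated median survival time. Weight change is day 7 minus day 1 average.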

[20] = system: Mus musculus; experiment: In vivo antileukemic activity of CNDAC against P388 mouse leukemic cells by ip administration of dose 200 (mg/kg/day); format: functional; summary of the method: as §3
[21] = system: Mus musculus; experiment: In vivo antileukemic activity of CNDAC against P388 mouse leukemic cells by ip administration of dose 50 (mg/kg/day); format: functional; summary of the method: as §3
[22] = system: Mus musculus; experiment: In vivo antileukemic activity of CNDAC against P388 mouse leukemic cells by ip administration of dose 25 (mg/kg/day); format: functional; summary of the method: as §3
[23] = system: SBC-5; experiment: In Vitro cell growth inhibitory activity of CNDAC against Small Cell Lung Carcinoma-5 (2.5*10e2) cells on 20-min exposure; format: functional, cell-based; conditions: Homo sapiens, SBC-5, 20 min; summary of the method: as §2
[24] = system: SBC-5; experiment: In Vitro cell growth inhibitory activity of CNDAC against Small Cell Lung Carcinoma-5 (2.5*10e2) cells on 48-h exposure; format: functional, cell-based, Homo sapiens; summary of the method: as §2
[25] = system: WiDr; experiment: In Vitro cell growth inhibitory activity of CNDAC against Human Colon Carcinoma WiDr 5*10e2 cells on 20- min exposure; format: functional, cell-based; summary of the method: as §2
[26] = system: WiDr; experiment: In Vitro cell growth inhibitory activity of CNDAC against Human Colon Carcinoma WiDr 5*10e2 cells on 48-h exposure; format: functional, cell-based; summary of the method: as §2
[27] = Degradation of CNDAC at 1 M concentration in Tris-degrees C; format: ADME; conditions: Tris buffer; summary of the method: as §1

N#C[C@H]1[C@H](O)[C@@H](CO)O[C@H]1n1ccc(N)nc1=O (stereo in doubt; form 1) [TAS-109]
K12 [1]: 0.88 h⁻¹
K13+K23 [1]: 0.09 h⁻¹
K21 [1]: 0.6 h⁻¹
K12 [2]: 1.88 h⁻¹
K13+K23 [2]: 0.19 h⁻¹
K21 [2]: 1.16 h⁻¹
K12 [3]: 2.31 h⁻¹
K13+K23 [3]: 0.3 h⁻¹
K21 [3]: 1.35 h⁻¹
K12 [4]: 6.18 h⁻¹
K13+K23 [4]: 0.69 h⁻¹
K12 [5]: 0.062 h⁻¹
K13+K23 [5]: 0.009 h⁻¹
K21 [5]: 0.037 h⁻¹
K12 [6]: 0.22 h⁻¹
K13+K23 [6]: 0.02 h⁻¹
K21 [6]: 0.14 h⁻¹
K12 [7]: 0.88 h⁻¹
K13+K23 [7]: 0.09 h⁻¹
K21 [7]: 0.6 h⁻¹
K12 [8]: 2.14 h⁻¹
K13+K23 [8]: 0.26 h⁻¹
K21 [8]: 1.41 h⁻¹
K21 [9]: 4.07 h⁻¹
half-life [10]: 60 min
half-life [11]: 30 min
half-life [12]: 8.4 min
half-life [13]: 38 h
half-life [14]: 240 min
half-life [15]: 60 min
half-life [16]: 27 min
IC50 [17]: 24.9 µM
IC50 ([18]; Homo sapiens, MKN-74, 48 h): 0.15 µM
T/C [19]: 311%
T/C [20]: 333%
T/C [21]: 300%
T/C [22]: 300%
Weight change [22]: 0.3 g
IC50 [23]: 7.14 µM
IC50 ([24]; Homo sapiens, SBC-5, 48 h): 0.222 µM
IC50 [25]: 16.5 µM
IC50 ([26]; Homo sapiens, WiDr, 48 h): 0.157 µM
half-life [27]: 21 min

N#C[C@H]1[C@H](O)[C@@H](CO)O[C@H]1n1ccc(N)nc1=O (stereo in doubt; form 2) [TAS-109]
IC50 [17]: 265 µM
IC50 ([18]; mkn-74): 0.206 µM
T/C [19]: 180%
Weight change [19]: 0.7 g
T/C [20]: 203%
Weight change [20]: 0.9 g
T/C [21]: 164%
Weight change [21]: 0.9 g
T/C [22]: 138%
Weight change [22]: 1.6 g
IC50 [23]: 7.14 µM
IC50 ([24]; sbc-5): 0.367 µM
IC50 [25]: 16.5 µM
IC50 ([26]; widr): 0.306 µM
